Source: PubChem
In the library only some 2% were active in any assay of this set; here they are far more common.
DENV2 CPE rescue – inhibitors of DENV2 cytopathic effect; DENV2-infected cells, cytopathic effect rescue, plate reader; CPE inhibition, % at 9.99 µM; 350,000 compounds, 1.7% hits; AID 651640; in the data active means CPE inhibition above about 20%, passing the limit was not always enough; inconclusive means no clear call, values can overlap the other calls; tested in BHK-21 cells
Xi reactivation – X-chromosome reactivation activator; activation, % at 7.58 µM; XiGFP mouse fibroblasts, % GFP-positive cells imaging, 3 d; cells co-treated with 5-aza-dC sensitizer; scaled so ellipticine positive control = 100%; 360,000 compounds, 0.055% hits;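 active means mean normalized replicate activation at least 10% and every replicate at or above 10%; inconclusive means only one of the two criteria met; inactive means mean below 10% and not all replicates reach 10%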
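Material: XiGFP fibroblasts, SV40-immortalized; Buffer or medium: DMEM containing 5-aza-dC; Compound dosing: single point; Times: 3 days compound exposure.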
CaV13 ICDI inh – Disruptors of the CACNA1D IQ motif to Ca2+-dependent inactivation inhibitor domain association, primary screening, Förster resonance energy transfer in intact living … | AID 743397 | HEK cells, CFP/YFP FRET ICDI-IQ, plate reader, 10 min; percent FRET-ratio fall versus neutral wells | inhibition, % at 12.3 µM | 340,000 compounds, 0.098% hits;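 active means mean replicate inhibition of at least 30% and at least 1% of replicates passing that level; inconclusive means only one of the two criteria is met; inactive means neither criterion is met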
Casp6 inh – inhibitors of human caspase-6; P55212; inhibition, % at 12.5 µM; AID 686996; purified caspase-6, Z-VEID-R110 cleavage fluorescence; 350,000 compounds, 0.53% hits;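 active means mean inhibition across replicates at least about 35%, with every replicate also reaching that limit, limit read from the data; inconclusive means only one of the two criteria met; inactive means neither criterion met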
Target sequence (P55212 24-179 limits assumed): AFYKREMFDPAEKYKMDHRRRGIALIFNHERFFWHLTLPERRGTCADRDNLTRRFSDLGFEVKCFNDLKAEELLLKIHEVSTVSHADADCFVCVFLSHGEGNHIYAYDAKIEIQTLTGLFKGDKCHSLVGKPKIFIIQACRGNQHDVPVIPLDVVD
Target sequence (P55212 194-293 limits assumed): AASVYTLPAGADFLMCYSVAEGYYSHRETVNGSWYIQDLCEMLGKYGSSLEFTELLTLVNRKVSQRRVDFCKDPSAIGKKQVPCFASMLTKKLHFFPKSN
FN deposit inh – fibronectin deposition inhibition. AH1F fibroblasts, Alexa488-fibronectin deposition fluorescence, overnight. inhibition, % at 12.6 µM. 350,000 compounds, 0.086% hits;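 active means mean inhibition across replicates of 30% or more, regardless of how many single replicates reach that level; inconclusive means mean under 30% yet at least half of replicates reach 30%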
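Assay system: AH1F fibroblasts / Quantity: 10000 cells per well / Medium: DMEM plus 2% serum, read in PBS / Reagent: labelled fibronectin 24 nM / Dosing: single dose, pinned / Times: 1 h cell attachment, overnight exposure to compound and label / Signal: fluorescence, ex 485 nm, em 525 nm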
Numbers stand for hits; . = inactive; ? = inconclusive; / = no result given; + = active, no number.

SMILES	DENV2 CPE rescue	Xi reactivation	CaV13 ICDI inh	Casp6 inh	FN deposit inh
C[C@H](CO)N1C[C@H](C)[C@H](CN(C)C(=O)Nc2ccc(C(F)(F)F)cc2)OCCCC[C@H](C)Oc2ccc(NS(=O)(=O)c3ccccc3)cc2C1=O	40.5	.	/	.	.
Cc1ccc(S(=O)(=O)N(C)C[C@@H]2Oc3ccc(NC(=O)Nc4ccc(F)cc4)cc3CC(=O)N([C@H](C)CO)C[C@@H]2C)cc1	.	.	/	.	/
CCCN(CC(=O)Nc1ccccc1C)C(=O)C1CCN(S(=O)(=O)c2ccc3c(c2)OCCO3)CC1	.	.	.	.	.
COc1ccccc1N(CC(=O)N(CC(C)C)CC(C)C)S(=O)(=O)c1cccs1	.	.	.	.	32
O=C(NCCS(=O)(=O)N1CCN(c2ccccc2)CC1)C1CC1	104.2	.	.	.	.
O=C1C=C(Nc2ccc(O)cc2)C(=O)c2ccccc21	.	.	.	.	47
COc1ccccc1-c1cn(CC[C@H]2CC[C@@H](NC(=O)NC(C)C)[C@H](CO)O2)nn1	27.6	.	/	.	.
COc1ccc(NC(=O)N(C)C[C@H]2Oc3ccc(NS(=O)(=O)c4c(C)noc4C)cc3C(=O)N([C@@H](C)CO)C[C@H]2C)cc1	.	.	/	.	/
COc1cccc(/C=N/NC(=O)C(=O)N/N=C/c2cccc(OC)c2OC)c1OC	85	.	.	.	.
COc1ccc(S(=O)(=O)N2CCC3CC2c2cc(-c4ccc5c(c4)OCO5)ccc23)cc1 (stereo not drawn)	89	/	.	.	.
O=c1[nH]c(Nc2ccccc2)cc2ccccc12	/	/	.	/	/
Cc1noc(C)c1NC(=O)Nc1ccc2c(c1)C(=O)N([C@H](C)CO)C[C@@H](C)[C@H](CN(C)CC1CC1)OCCCC[C@@H](C)O2	.	.	/	.	/
COc1cccc(-c2cn(CC[C@H]3CC[C@H](NC(=O)CN(C)C)[C@@H](CO)O3)nn2)c1	.	.	/	.	.
C[C@@H]1CCCCO[C@H](CN(C)C(=O)Nc2ccc(C(F)(F)F)cc2)[C@@H](C)CN([C@H](C)CO)C(=O)c2cc(NS(=O)(=O)c3ccccc3)ccc2O1	37.2	.	/	.	.
N#C/C(=C/c1ccc(N2CCCCC2)o1)C(=O)Nc1ccc2ccccc2c1	.	109.3	.	.	.
CC(C)CC#Cc1ccc([C@H]2[C@H]3CN(C(=O)NC4CCCC4)CCCCN3[C@H]2CO)cc1	/	.	/	/	/
COC(=O)N/N=C/c1cc(C)n(-c2cccc3ccccc23)c1C	/	.	.	/	.
CO[C@@H]1CN(C)C(=O)c2cc(NC(=O)C3CCOCC3)ccc2OC[C@H](C)N(C(=O)c2ccccc2)C[C@H]1C	/	.	/	/	.
OCC[C@H]1C[C@@H](O)[C@H](O)[C@@]2(CCc3ccccc3CO2)O1	48	.	.	.	.
C[C@@H]1CN(C)C(=O)c2cccnc2O[C@@H]1CN(C)C	/	.	/	/	.
C[C@H](CO)N1C[C@H](C)[C@H](CN(C)Cc2ccccc2)Oc2ccc(NS(=O)(=O)c3ccccc3)cc2CC1=O	55	.	/	.	/
COCC(=O)N1CCCCN2[C@H](C1)[C@@H](c1ccc(C#Cc3cccnc3)cc1)[C@@H]2CO	23.5	.	/	.	/
O=C(CSc1nnc(-c2ccncc2)o1)Nc1cc(F)ccc1F	44.0	.	.	.	.
COc1ccc(S(=O)(=O)Nc2ccc3c(c2)C(=O)N([C@H](C)CO)C[C@@H](C)[C@H](CN(C)S(=O)(=O)c2ccccc2)O3)cc1	.	.	/	.	/
CC(=O)N(C)C[C@H]1Oc2ccc(N)cc2C(=O)N(C)C[C@@H]1C	/	.	/	/	/
SMILES	DENV2 CPE rescue	Xi reactivation	CaV13 ICDI inh	Casp6 inh	FN deposit inh
CNC(=O)c1[nH]cnc1C(=O)Nc1ccc(C)cc1	.	.	.	.	.
O=S(=O)(c1cccc2cccnc12)N1CCN(c2ccc(F)cc2)CC1	.	.	.	42	.
O=C1C=C(c2ccc3c(c2)OCO3)C[C@@H](c2ccc3c(c2)OCO3)C1	?	.	.	.	.
COc1ccccc1N1CCN(C2CCCN(C(=O)c3ccoc3C)C2)CC1 (stereo not drawn)	.	.	.	.	.
C[C@@H]1CCCCO[C@@H](CN(C)C(=O)Nc2ccccc2)[C@H](C)CN([C@@H](C)CO)C(=O)c2cc(NC(=O)c3ccncc3)ccc2O1	.	.	/	.	.
COc1ccccc1C=NNC(=O)c1ccccc1OCCOc1ccccc1	75	.	.	.	.
COc1ccc(CN2CCC[C@]3(N[C@H](c4ccc(C)cc4)[C@@H]4C(=O)N(Cc5ccccc5)C(=O)[C@@H]43)C2=O)cc1	25	.	.	.	.
